Experimental data from ChEMBL document CHEMBL3352109, “Synthesis and antifungal activity of substituted salicylaldehyde hydrazones, hydrazides and sulfohydrazides” (Bioorg Med Chem, 2014).
≈ marks a conversion by molar mass, not a printed value. Calls of active or inactive are those of the source. The rule behind the calls is not given here.

Columns and labels:
Candida albicans [1] = test: Antifungal activity against Candida albicans ATCC 10231 at 125 ug/ml by NCCLS method; assay type: functional, organism-based
Nakaseomyces glabratus [2] = test: Antifungal activity against Candida glabrata ATCC 48435 at 125 ug/ml by NCCLS method; assay type: functional, organism-based
Nakaseomyces glabratus [3] = test: Antifungal activity against Candida glabrata ATCC 48435 by NCCLS method; assay type: functional
Outline: (§1)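 Broth dilution per NCCLS yeast reference method, in HEPES-buffered RPMI with 1% DMSO. MIC80 is the lowest concentration giving more than 80% growth inhibition versus positive (no-drug) controls. Read by visual scoring, not absorbance. Highest level tested 125 µg/mL.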

Candida albicans [4] = test: Antifungal activity against Candida albicans ATCC 10231 by NCCLS method; assay type: functional; outline: as §1

Row | Structure (SMILES) | Activity (Candida albicans [1]) | Activity (Nakaseomyces glabratus [2]) | MIC80 (Nakaseomyces glabratus [3]) | MIC80 (Candida albicans [4])
1 | COc1ccc(S(=O)(=O)N/N=C/c2ccccc2O)cc1 | inactive | inactive | – | –
2 | COc1ccc(O)c(/C=N/NC(=O)c2ccccc2O)c1 | – | – | 16 µg/mL (≈ 55.9 µM) | 16 µg/mL (≈ 55.9 µM)
3 | O=S(=O)(N/N=C/c1ccccc1O)c1ccc2ccccc2c1 | inactive | inactive | – | –
4 | O=C(N/N=C/c1cc(Cl)ccc1O)c1ccccc1O | – | – | inactive | 8 µg/mL (≈ 27.5 µM)
5 | O=[N+]([O-])c1ccc(S(=O)(=O)N/N=C/c2ccccc2O)cc1 | inactive | inactive | – | –
6 | O=[N+]([O-])c1ccc(N/N=C/c2ccc(O)cc2O)c([N+](=O)[O-])c1 | – | – | inactive | inactive
7 | CC(C)(C)c1cccc(/C=N/Nc2ccc([N+](=O)[O-])cc2)c1O | – | – | inactive | inactive
8 | Oc1c(Br)cccc1/C=N/Nc1ccccc1 | – | – | 16 µg/mL (≈ 55 µM) | 8 µg/mL (≈ 27.5 µM)
9 | Cc1ccc(S(=O)(=O)N/N=C/c2cc(C)ccc2O)cc1 | inactive | inactive | – | –
10 | Oc1ccc(Br)cc1/C=N/Nc1ccccc1 | – | – | 31 µg/mL (≈ 106 µM) | 31 µg/mL (≈ 106 µM)
11 | O=S(=O)(N/N=C/c1cc(Br)ccc1O)c1ccccc1 | inactive | inactive | – | –
12 | N/N=C/c1cc(Cl)ccc1O | – | – | 31 µg/mL (≈ 182 µM) | 62 µg/mL (≈ 363 µM)
13 | COc1ccc(O)c(/C=N/NC(=O)c2ccc(O)cc2)c1 | – | – | 4 µg/mL (≈ 14 µM) | inactive
14 | N/N=C/c1cc(Br)cc(Br)c1O | – | – | 8 µg/mL (≈ 27.2 µM) | 16 µg/mL (≈ 54.4 µM)
15 | O=C(N/N=C/c1cc(Br)cc(Br)c1O)c1ccccc1 | – | – | 31 µg/mL (≈ 77.9 µM) | 8 µg/mL (≈ 20.1 µM)
16 | Oc1c(Cl)cc(Cl)cc1/C=N/Nc1ccccc1 | – | – | 125 µg/mL (≈ 445 µM) | 125 µg/mL (≈ 445 µM)
17 | Cc1ccc(O)c(/C=N/Nc2ccccc2)c1 | – | – | 8 µg/mL (≈ 35.4 µM) | 62 µg/mL (≈ 274 µM)
18 | O=C(N/N=C/c1ccccc1O)c1ccc(O)cc1 | – | – | 4 µg/mL (≈ 15.6 µM) | inactive
19 | O=C(N/N=C/c1ccccc1O)c1ccccc1O | – | – | 8 µg/mL (≈ 31.2 µM) | 16 µg/mL (≈ 62.4 µM)
20 | O=C(N/N=C/c1cccc(Br)c1O)c1ccc([N+](=O)[O-])cc1 | – | – | 31 µg/mL (≈ 85.1 µM) | 31 µg/mL (≈ 85.1 µM)
21 | Oc1ccc(/C=N/Nc2ccccc2)c(O)c1 | – | – | 2 µg/mL (≈ 8.76 µM) | 31 µg/mL (≈ 136 µM)
22 | CC(C)(C)c1cccc(/C=N/NC(=O)c2ccccc2)c1O | – | – | inactive | inactive
23 | O=C(N/N=C/c1cc([N+](=O)[O-])ccc1O)c1ccc([N+](=O)[O-])cc1 | – | – | 16 µg/mL (≈ 48.4 µM) | inactive
24 | O=C(N/N=C/c1cc(Br)ccc1O)c1ccc(O)cc1 | – | – | 62 µg/mL (≈ 185 µM) | 125 µg/mL (≈ 373 µM)

Row | Structure (SMILES) | Activity (Candida albicans [1]) | Activity (Nakaseomyces glabratus [2]) | MIC80 (Nakaseomyces glabratus [3]) | MIC80 (Candida albicans [4])
25 | N/N=C/c1cc(Br)ccc1O | – | – | 62 µg/mL (≈ 288 µM) | 31 µg/mL (≈ 144 µM)
26 | O=C(N/N=C/c1cc([N+](=O)[O-])ccc1O)c1ccccc1 | – | – | 16 µg/mL (≈ 56.1 µM) | 16 µg/mL (≈ 56.1 µM)
27 | Oc1ccc(Cl)cc1/C=N/Nc1ccccc1 | – | – | 31 µg/mL (≈ 126 µM) | 31 µg/mL (≈ 126 µM)
28 | O=C(N/N=C/c1cc(Br)ccc1O)c1ccc([N+](=O)[O-])cc1 | – | – | 2 µg/mL (≈ 5.49 µM) | 1 µg/mL (≈ 2.75 µM)
29 | O=C(N/N=C/c1ccc(/C=N/NC(=O)c2ccccc2)cc1)c1ccccc1 | – | – | inactive | inactive
30 | Oc1ccccc1/C=N/Nc1ccccc1 | – | – | 16 µg/mL (≈ 75.4 µM) | 16 µg/mL (≈ 75.4 µM)
31 | N/N=C/c1cc([N+](=O)[O-])ccc1O | – | – | 31 µg/mL (≈ 171 µM) | inactive
32 | O=[N+]([O-])c1ccc(N/N=C/c2cc([N+](=O)[O-])ccc2O)cc1 | – | – | 62 µg/mL (≈ 205 µM) | 125 µg/mL (≈ 414 µM)
33 | O=C(N/N=C/c1cc([N+](=O)[O-])cc([N+](=O)[O-])c1O)c1ccccc1 | – | – | inactive | inactive
34 | Oc1ccccc1/C=N/N=C/c1ccccc1O | – | – | inactive | inactive
35 | O=[N+]([O-])c1ccc(N/N=C/c2ccc(O)cc2O)cc1 | – | – | 1 µg/mL (≈ 3.66 µM) | inactive
36 | O=Cc1ccc(/C=N/Nc2ccc([N+](=O)[O-])cc2[N+](=O)[O-])cc1 | – | – | inactive | inactive
37 | COc1ccc(O)c(/C=N/Nc2ccccc2)c1 | – | – | 31 µg/mL (≈ 128 µM) | 31 µg/mL (≈ 128 µM)
38 | O=C(N/N=C/c1cc(Cl)cc(Cl)c1O)c1ccccc1 | – | – | 16 µg/mL (≈ 51.8 µM) | 8 µg/mL (≈ 25.9 µM)
39 | Cc1ccc(O)c(/C=N/Nc2ccc([N+](=O)[O-])cc2)c1 | – | – | inactive | inactive
40 | O=C(N/N=C/c1cc(Br)cc(Br)c1O)c1ccc([N+](=O)[O-])cc1 | – | – | 125 µg/mL (≈ 282 µM) | 1 µg/mL (≈ 2.26 µM)
41 | O=[N+]([O-])c1ccc(N/N=C/c2cc(Br)ccc2O)cc1 | – | – | inactive | inactive
42 | Cc1ccc(O)c(/C=N/NC(=O)c2ccccc2O)c1 | – | – | inactive | 16 µg/mL (≈ 59.2 µM)
43 | CC(C)(C)c1cccc(/C=N/N)c1O | – | – | 62 µg/mL (≈ 322 µM) | 125 µg/mL (≈ 650 µM)
44 | N/N=C/c1cc(Cl)cc(Cl)c1O | – | – | 62 µg/mL (≈ 302 µM) | 16 µg/mL (≈ 78 µM)
45 | O=[N+]([O-])c1ccc(O)c(/C=N/Nc2ccccc2)c1 | – | – | 16 µg/mL (≈ 62.2 µM) | 31 µg/mL (≈ 121 µM)
46 | O=C(N/N=C/c1cc(Cl)cc(Cl)c1O)c1ccc([N+](=O)[O-])cc1 | – | – | 125 µg/mL (≈ 353 µM) | 31 µg/mL (≈ 87.5 µM)
47 | COc1ccc(O)c(/C=N/NC(=O)c2ccc([N+](=O)[O-])cc2)c1 | – | – | 2 µg/mL (≈ 6.34 µM) | 125 µg/mL (≈ 396 µM)
48 | N/N=C/c1ccc(O)cc1O | – | – | 31 µg/mL (≈ 204 µM) | 62 µg/mL (≈ 407 µM)

Row | Structure (SMILES) | Activity (Candida albicans [1]) | Activity (Nakaseomyces glabratus [2]) | MIC80 (Nakaseomyces glabratus [3]) | MIC80 (Candida albicans [4])
49 | O=[N+]([O-])c1ccc(N/N=C/c2cc(Br)cc(Br)c2O)cc1 | – | – | 62 µg/mL (≈ 149 µM) | inactive
50 | Cc1ccc(C)c(N/N=C/c2ccccc2O)c1 | – | – | inactive | inactive
51 | O=C(N/N=C/c1cc(Br)ccc1O)c1ccccc1 | – | – | 2 µg/mL (≈ 6.27 µM) | 2 µg/mL (≈ 6.27 µM)
52 | O=[N+]([O-])c1ccc(N/N=C/c2cc(Cl)cc(Cl)c2O)cc1 | – | – | 62 µg/mL (≈ 190 µM) | inactive
53 | Cc1ccc(O)c(/C=N/NC(=O)c2ccc(O)cc2)c1 | – | – | 1 µg/mL (≈ 3.7 µM) | inactive
54 | CC(C)(C)c1cccc(/C=N/NC(=O)c2ccc([N+](=O)[O-])cc2)c1O | – | – | 125 µg/mL (≈ 366 µM) | 31 µg/mL (≈ 90.8 µM)
55 | O=C(N/N=C/c1ccc(O)cc1O)c1ccc([N+](=O)[O-])cc1 | – | – | 0.5 µg/mL (≈ 1.66 µM) | inactive
56 | O=C(N/N=C/c1ccc(/C=N/NC(=O)c2ccc([N+](=O)[O-])cc2)cc1)c1ccc([N+](=O)[O-])cc1 | – | – | inactive | inactive
57 | O=[N+]([O-])c1ccc(N/N=C/c2cc(Cl)ccc2O)cc1 | – | – | 62 µg/mL (≈ 213 µM) | inactive
58 | COc1ccc(O)c(/C=N/NC(=O)c2ccccc2)c1 | – | – | 0.5 µg/mL (≈ 1.85 µM) | 4 µg/mL (≈ 14.8 µM)
59 | CC(C)(C)c1ccc(C(=O)N/N=C/c2ccccc2O)cc1 | – | – | 125 µg/mL (≈ 422 µM) | 4 µg/mL (≈ 13.5 µM)
60 | Oc1c(Br)cc(Br)cc1/C=N/Nc1ccccc1 | – | – | 62 µg/mL (≈ 168 µM) | inactive
61 | O=C(N/N=C/c1cc(Br)ccc1O)c1ccccc1O | – | – | 62 µg/mL (≈ 185 µM) | 8 µg/mL (≈ 23.9 µM)
62 | O=[N+]([O-])c1ccc(N/N=C/c2ccccc2O)cc1 | – | – | 4 µg/mL (≈ 15.5 µM) | 125 µg/mL (≈ 486 µM)
63 | O=[N+]([O-])c1ccc(N/N=C/c2ccccc2O)c([N+](=O)[O-])c1 | – | – | inactive | inactive
64 | O=C(N/N=C/c1cc(Cl)ccc1O)c1ccc(O)cc1 | – | – | 62 µg/mL (≈ 213 µM) | inactive
65 | O=C(N/N=C/c1cccc(Br)c1O)c1ccccc1 | – | – | 2 µg/mL (≈ 6.27 µM) | 4 µg/mL (≈ 12.5 µM)
66 | O=C(N/N=C/c1ccc(O)cc1O)c1ccccc1 | – | – | 1 µg/mL (≈ 3.9 µM) | 31 µg/mL (≈ 121 µM)
67 | C(=N\Nc1ccccc1)/c1ccc(/C=N/Nc2ccccc2)cc1 | – | – | 125 µg/mL (≈ 398 µM) | inactive
68 | O=C(N/N=C/c1cc(Cl)ccc1O)c1ccc([N+](=O)[O-])cc1 | – | – | 62 µg/mL (≈ 194 µM) | 16 µg/mL (≈ 50 µM)
69 | O=C(N/N=C/c1ccccc1O)c1ccccc1 [SALICYLALDEHYDE BENZOYL HYDRAZONE] | – | – | 1 µg/mL (≈ 4.16 µM) | 2 µg/mL (≈ 8.32 µM)
70 | O=[N+]([O-])c1ccc(N/N=C/c2cccc(Br)c2O)cc1 | – | – | inactive | inactive
71 | CC(C)(C)c1cccc(/C=N/Nc2ccccc2)c1O | – | – | inactive | inactive
